In ChEMBL document CHEMBL1275598, “In vitro activity of ceftaroline against community-associated methicillin-resistant, vancomycin-intermediate, vancomycin-resistant, and daptomycin-nonsusceptible Staphylococcus aureus isolates” (2010):
≈ marks a conversion by molar mass, not a printed value.

Legend:
Assay type in all cases: functional
[1] = system: Staphylococcus aureus; assay: Bactericidal activity against vancomycin-resistant Staphylococcus aureus assessed as antibiotic concentration that reduced the number of viable cells by =>99.9% by colony count method; conditions: for MBC: Staphylococcus aureus
In short: (§1)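 MBC per CLSI following microdilution in cation-adjusted Mueller-Hinton broth. Defined as the concentration giving ≥99.9% reduction in viable cells, judged from colony counts of the growth control well against Pearson rejection-value tables. CA-MRSA isolates were hospital patients' isolates with positive MRSA culture within 48 h of admission.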

[2] = system: Staphylococcus aureus; assay: Antimicrobial activity against vancomycin resistant Staphylococcus aureus VRS-7 expressing SCCmec element by microdilution method
In short: (§2)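 Broth microdilution per CLSI in cation-adjusted Mueller-Hinton broth. Antibiotic powders were reconstituted per CLSI. The MIC was read visually as the lowest drug concentration with no visible growth. S. aureus ATCC 29213 and E. faecalis ATCC 29212 served as control strains. VISA and VRSA isolates came from the NARSA program.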

[3] = system: Staphylococcus aureus; assay: Antimicrobial activity against daptomycin-nonsusceptible Staphylococcus aureus assessed as resistant isolates by microdilution method
In short: (§3)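 MICs by CLSI broth microdilution in cation-adjusted Mueller-Hinton broth, read visually as the lowest concentration with no visible growth. Percentages of susceptible or resistant isolates assigned using CLSI breakpoints. Isolates: CA-MRSA (n = 92, positive within 48 h of admission) and DNSSA (n = 7, blood).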

[4] = system: Staphylococcus aureus; assay: Antimicrobial activity against community-acquired methicillin-resistant Staphylococcus aureus assessed as susceptible isolates by microdilution method; in short: as §3
[5] = system: Staphylococcus aureus; assay: Antimicrobial activity against vancomycin resistant Staphylococcus aureus VRS-9 expressing SCCmec type 2 element by microdilution method; in short: as §2
[6] = system: Staphylococcus aureus; assay: Antimicrobial activity against vancomycin resistant Staphylococcus aureus VRS-4 expressing SCCmec type 4 element by microdilution method; in short: as §2
[7] = system: Staphylococcus aureus; assay: Antimicrobial activity against vancomycin-intermediate Staphylococcus aureus assessed as susceptible isolates by microdilution method
In short: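 CLSI broth microdilution in cation-adjusted Mueller-Hinton broth. MIC is the lowest concentration well with no visible growth, read by eye. Isolates were classed susceptible from CLSI breakpoints. S. aureus ATCC 29213 and E. faecalis ATCC 29212 were used as MIC control strains.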

[8] = system: Staphylococcus aureus; assay: Antimicrobial activity against daptomycin-nonsusceptible Staphylococcus aureus assessed as susceptible isolates by microdilution method; in short: as §3
[9] = system: Staphylococcus aureus; assay: Antimicrobial activity against vancomycin resistant Staphylococcus aureus VRS-3 expressing SCCmec type 4 element by microdilution method; in short: as §2
[10] = system: Staphylococcus aureus; assay: Bactericidal activity against daptomycin-nonsusceptible Staphylococcus aureus assessed as antibiotic concentration that reduced the number of viable cells by =>99.9% by colony count method
In short: (§4)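 MBC per CLSI guidelines. It was taken as the antibiotic concentration giving ≥99.9% reduction in viable cells, based on colony counts from the growth control well and rejection values from Pearson's tables.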

[11] = system: Staphylococcus aureus; assay: Antimicrobial activity against daptomycin-nonsusceptible Staphylococcus aureus by microdilution method
In short: (§5)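 MIC by broth microdilution in cation-adjusted Mueller-Hinton broth, following CLSI guidelines; antibiotic powders reconstituted per CLSI. Read visually as the lowest drug concentration well with no visible growth. S. aureus ATCC 29213 and E. faecalis ATCC 29212 served as control strains. CA-MRSA: hospital patients culture-positive within 48 h of admission. DNSSA: patient blood isolates. VISA: obtained from the NARSA program.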

[12] = system: Staphylococcus aureus; assay: Antimicrobial activity against vancomycin intermediate Staphylococcus aureus NRS-118 expressing SCCmec type 1 element by microdilution method; in short: as §5
[13] = system: Staphylococcus aureus; assay: Antimicrobial activity against vancomycin-resistant Staphylococcus aureus assessed as resistant isolates by microdilution method
In short: (§6)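 CLSI broth microdilution MICs in cation-adjusted Mueller-Hinton broth, read visually as the lowest concentration with no visible growth. Percent of isolates classed susceptible or resistant was assigned using CLSI breakpoints.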

[14] = system: Staphylococcus aureus; assay: Antimicrobial activity against vancomycin-resistant Staphylococcus aureus assessed as susceptible isolates by microdilution method; in short: as §6
[15] = system: Staphylococcus aureus; assay: Antimicrobial activity against vancomycin intermediate Staphylococcus aureus NRS-3 expressing SCCmec type 2 element by microdilution method; in short: as §5
[16] = system: Staphylococcus aureus; assay: Antimicrobial activity against community-acquired methicillin-resistant Staphylococcus aureus assessed as resistant isolates by microdilution method; in short: as §3
[17] = system: Staphylococcus aureus; assay: Antimicrobial activity against vancomycin-intermediate Staphylococcus aureus assessed as resistant isolates by microdilution method; in short: as §6
[18] = system: Staphylococcus aureus; assay: Antimicrobial activity against vancomycin resistant Staphylococcus aureus VRS-10 expressing SCCmec type 2 element by microdilution method; in short: as §2
[19] = system: Staphylococcus aureus; assay: Antimicrobial activity against vancomycin resistant Staphylococcus aureus VRS-2 expressing SCCmec type 2 element by microdilution method; in short: as §2
[20] = system: Staphylococcus aureus; assay: Bactericidal activity against vancomycin-intermediate Staphylococcus aureus assessed as antibiotic concentration that reduced the number of viable cells by =>99.9% by colony count method; conditions: for MBC: Staphylococcus aureus; in short: as §4
[21] = system: Staphylococcus aureus; assay: Antimicrobial activity against vancomycin-resistant Staphylococcus aureus by microdilution method; in short: as §2
[22] = system: Staphylococcus aureus; assay: Antimicrobial activity against vancomycin resistant Staphylococcus aureus VRS-8 expressing SCCmec element by microdilution method; in short: as §2
[23] = system: Staphylococcus aureus; assay: Antimicrobial activity against vancomycin resistant Staphylococcus aureus VRS-1 expressing SCCmec type 2 element by microdilution method; in short: as §2
[24] = system: Staphylococcus aureus; assay: Bactericidal activity against community-acquired methicillin-resistant Staphylococcus aureus assessed as antibiotic concentration that reduced the number of viable cells by =>99.9% by colony count method; conditions: for MBC: Staphylococcus aureus; in short: as §1
[25] = system: Staphylococcus aureus; assay: Antimicrobial activity against community-acquired methicillin-resistant Staphylococcus aureus by microdilution method; in short: as §5
[26] = system: Staphylococcus aureus; assay: Antimicrobial activity against vancomycin intermediate Staphylococcus aureus NRS-404 expressing SCCmec type 2 element by microdilution method; in short: as §5
[27] = system: Staphylococcus aureus; assay: Antimicrobial activity against vancomycin resistant Staphylococcus aureus VRS-6 expressing SCCmec type 2 element by microdilution method; in short: as §2
[28] = system: Staphylococcus aureus; assay: Antimicrobial activity against vancomycin intermediate Staphylococcus aureus NRS-17 expressing SCCmec type 2 element by microdilution method; in short: as §5
[29] = system: Staphylococcus aureus; assay: Antimicrobial activity against vancomycin intermediate Staphylococcus aureus NRS-402 expressing SCCmec type 2 element by microdilution method; in short: as §5
[30] = system: Staphylococcus aureus; assay: Antimicrobial activity against vancomycin resistant Staphylococcus aureus VRS-5 expressing SCCmec type 2 element by microdilution method; in short: as §2
[31] = system: Staphylococcus aureus; assay: Antimicrobial activity against vancomycin-intermediate Staphylococcus aureus by microdilution method; in short: as §2
[32] = system: Staphylococcus aureus; assay: Antimicrobial activity against vancomycin intermediate Staphylococcus aureus NRS-27 expressing SCCmec type 2 element by microdilution method; in short: as §5
[33] = system: Staphylococcus aureus; assay: Antimicrobial activity against vancomycin intermediate Staphylococcus aureus NRS-26 expressing SCCmec type 2 element by microdilution method; in short: as §5
[34] = system: Staphylococcus aureus; assay: Antimicrobial activity against vancomycin intermediate Staphylococcus aureus NRS-22 expressing SCCmec type 2 element by microdilution method; in short: as §5
[35] = system: Staphylococcus aureus; assay: Antimicrobial activity against vancomycin intermediate Staphylococcus aureus NRS-68 expressing SCCmec type 2 element by microdilution method; in short: as §5
[36] = system: Staphylococcus aureus; assay: Antimicrobial activity against vancomycin intermediate Staphylococcus aureus NRS-19 expressing SCCmec type 2 element by microdilution method; in short: as §5
[37] = system: Staphylococcus aureus; assay: Antimicrobial activity against vancomycin intermediate Staphylococcus aureus NRS-73 expressing SCCmec type 4d element by microdilution method; in short: as §5
[38] = system: Staphylococcus aureus; assay: Antimicrobial activity against vancomycin intermediate Staphylococcus aureus NRS-403 expressing SCCmec type 2 element by microdilution method; in short: as §5

CN[C@H](CC(C)C)C(=O)N[C@H]1C(=O)N[C@@H](CC(N)=O)C(=O)N[C@H]2C(=O)N[C@H]3C(=O)N[C@H](C(=O)N[C@H](C(=O)O)c4cc(O)cc(O)c4-c4cc3ccc4O)[C@H](O)c3ccc(c(Cl)c3)Oc3cc2cc(c3O[C@@H]2O[C@H](CO)[C@@H](O)[C@H](O)[C@H]2O[C@H]2C[C@](C)(N)[C@H](O)[C@H](C)O2)Oc2ccc(cc2Cl)[C@H]1O [VANCOMYCIN]
MBC50 [1]: >64 µg/mL | MBC90 [1]: >64 µg/mL | MBC [1]: > 64 µg/mL | MIC [2]: > 64 µg/mL | Activity [3]: 0% | Activity [4]: 100% | MIC [5]: > 64 µg/mL | MIC [6]: > 64 µg/mL | Activity [7]: 13% | Activity [8]: 100% | MIC [9]: 32 µg/mL (≈ 22.1 µM) | MBC50 [10]: 2 µg/mL (≈ 1.38 µM) | MBC ([10]; Staphylococcus aureus, read-out: MBC): 2 µg/mL (≈ 1.38 µM) | MIC50 ([11]; Staphylococcus aureus): 2 µg/mL (≈ 1.38 µM) | MIC [12]: 8 µg/mL (≈ 5.52 µM) | Activity [13]: 100% | Activity [14]: 0% | MIC [15]: 8 µg/mL (≈ 5.52 µM) | Activity [16]: 0% | Activity [17]: 0% | MIC [18]: > 64 µg/mL | MIC [19]: 32 µg/mL (≈ 22.1 µM) | MBC50 [20]: 4 µg/mL (≈ 2.76 µM) | MBC90 [20]: 8 µg/mL (≈ 5.52 µM) | MBC [20]: 1 µg/mL (≈ 0.69 µM) | MIC50 [21]: > 64 µg/mL | MIC90 [21]: > 64 µg/mL | MIC [22]: > 64 µg/mL | MIC [23]: > 64 µg/mL | MBC50 [24]: 1 µg/mL (≈ 0.69 µM) | MBC90 [24]: 1 µg/mL (≈ 0.69 µM) | MBC [24]: 0.5 µg/mL (≈ 0.345 µM) | MIC50 [25]: 1 µg/mL (≈ 0.69 µM) | MIC90 [25]: 1 µg/mL (≈ 0.69 µM) | MIC [26]: 8 µg/mL (≈ 5.52 µM) | MIC [27]: > 64 µg/mL | MIC [28]: 8 µg/mL (≈ 5.52 µM) | MIC [29]: 8 µg/mL (≈ 5.52 µM) | MIC [30]: > 64 µg/mL | MIC50 [31]: 4 µg/mL (≈ 2.76 µM) | MIC90 [31]: 8 µg/mL (≈ 5.52 µM)

CC(=O)NC[C@H]1CN(c2ccc(N3CCOCC3)c(F)c2)C(=O)O1 [LINEZOLID]
MBC [1]: > 8 µg/mL | MIC [32]: 1 µg/mL (≈ 2.96 µM) | MIC [2]: 1 µg/mL (≈ 2.96 µM) | MIC [33]: 1 µg/mL (≈ 2.96 µM) | MIC [5]: 1 µg/mL (≈ 2.96 µM) | MIC [34]: 1 µg/mL (≈ 2.96 µM) | Activity [7]: 100% | Activity [8]: 100% | MIC [35]: 1 µg/mL (≈ 2.96 µM) | MBC50 [10]: >8 µg/mL | MIC [11]: 1 µg/mL (≈ 2.96 µM) | MIC50 ([11]; Staphylococcus aureus): 2 µg/mL (≈ 5.93 µM) | MIC ([11]; Staphylococcus aureus, read-out: MIC): 1.48 µg/mL (≈ 4.39 µM) | MIC [12]: 1 µg/mL (≈ 2.96 µM) | MBC50 [20]: 4 µg/mL (≈ 11.9 µM) | MBC90 [20]: >8 µg/mL | MBC [20]: > 1 µg/mL | MIC50 [21]: 2 µg/mL (≈ 5.93 µM) | MIC90 [21]: 2 µg/mL (≈ 5.93 µM) | MIC [22]: 1 µg/mL (≈ 2.96 µM) | MBC [24]: > 4 µg/mL | MIC50 [25]: 2 µg/mL (≈ 5.93 µM) | MIC90 [25]: 2 µg/mL (≈ 5.93 µM) | MIC [36]: 1 µg/mL (≈ 2.96 µM) | MIC [28]: 1 µg/mL (≈ 2.96 µM) | MIC [29]: 0.5 µg/mL (≈ 1.48 µM) | MIC [37]: 1 µg/mL (≈ 2.96 µM) | MIC50 [31]: 2 µg/mL (≈ 5.93 µM) | MIC90 [31]: 2 µg/mL (≈ 5.93 µM) | MIC [38]: 1 µg/mL (≈ 2.96 µM)
